experiment: Toxicity liver stage against HepG2, at 10uM; type: cell-based; set-up: test concentration 10 uM, cell line HepG2-A16-CD81EGFP; details: human, HepG2-A16-CD81EGFP cells; read-out: INHIBITION
Outline: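 Uninfected HepG2-A16-CD81EGFP cells, 3 × 10^3 per well, 1536-well, plated on prespotted compound at 10 μM final, parasite-free screening media added to match infected plates; puromycin 10 μM positive, DMSO 0.5% negative; run in parallel with 48 h PbLuc assay at 37 °C, 5% CO2; viability by CellTiter-Glo luminescence, normalized to controls.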

Q: For `Cc1ccn(CCC(=O)NCc2ccc(C)o2)n1`, which cytotoxicity at 10 µM is on record?
A: -2.96%

Q: With `COC(=O)CC(c1cccs1)c1oc(C)cc(=O)c1O` (stereo not given) as the compound, how does the cytotoxicity at 10 µM read?
A: 2.99%

Q: Which cytotoxicity at 10 µM does the source give for `Cc1ccccc1OCC(=O)NCC(c1ccc(N(C)C)cc1)N(C)C` (stereo not given) here?
A: -30.2%

Q: With `CC(C)NC(=O)Cn1cc(OCc2ccc(F)cc2)c(=O)cc1CO` as the compound, how does the cytotoxicity at 10 µM read?
A: 4.74%

Q: For `COc1cccc(CNC(=O)NC2(c3nc(C)no3)CCCCC2)c1`, which cytotoxicity at 10 µM is on record?
A: 4.04%

Q: Which cytotoxicity at 10 µM does the source give for `O=C(c1cnccn1)N1CCC(Oc2ncccc2Cl)CC1` here?
A: 0.566%

Q: For `O=c1[nH]nc2c(S(=O)(=O)N3CCOCC3)cccn12`, which cytotoxicity at 10 µM is on record?
A: -1.7%

Q: Which cytotoxicity at 10 µM does the source give for `CC(CC(=O)O)CC(=O)Nc1sc2c(c1C(N)=O)CCc1ccccc1-2` (stereo not given) here?
A: 8.26%

Q: For `COC(=O)CC(c1ccc(OC)c(OC)c1)c1oc(C)cc(=O)c1O` (stereo not given), which cytotoxicity at 10 µM is on record?
A: 16.8%

Q: Which cytotoxicity at 10 µM does the source give for `CC1CCCN(C(=O)c2ccn(COc3ccccc3)n2)C1` (stereo not given) here?
A: 9.43%

Q: For `CCCc1nc(NCCCn2cccn2)c2c(n1)c(C)nn2CC`, which cytotoxicity at 10 µM is on record?
A: 7.88%

Q: Which cytotoxicity at 10 µM does the source give for `CCn1nc(C)c(NC(=O)c2nnn(Cc3ccccc3)c2OC)c1C` here?
A: 13.9%

Q: With `CCn1c(C)nc2cc(NC(=O)CC3CCCCO3)ccc21` (stereo not given) as the compound, how does the cytotoxicity at 10 µM read?
A: 5.36%

Q: For `O=C1NCc2ccccc2CC12CCCN(CCCc1ccccc1)C2` (stereo not given), which cytotoxicity at 10 µM is on record?
A: 10.3%

Q: Which cytotoxicity at 10 µM does the source give for `O=C(c1ccc(Cl)cc1)N1CCC(N2CCCCC2=O)CC1` here?
A: 7.3%

Q: Which cytotoxicity at 10 µM does the source give for `COc1cc(CNc2nc(C3CC3)no2)cc(OC)c1OC` here?
A: -0.291%

Q: With `Cn1c(CS(=O)(=O)Cc2cccc(Cl)c2)cc(=O)n(C)c1=O` as the compound, how does the cytotoxicity at 10 µM read?
A: 8.17%

Q: For `CC(C)(C)C(=O)N1CCCN(c2ncnc3nc(N)ccc23)CC1`, which cytotoxicity at 10 µM is on record?
A: 3.39%

Q: For `NC(=O)N1CCCC(C(=O)NCCOc2ccc(F)c(F)c2)C1` (stereo not given), which cytotoxicity at 10 µM is on record?
A: 2.94%

Q: Which cytotoxicity at 10 µM does the source give for `CCN(Cc1ccc2c(c1)OCO2)c1ncc(S(N)(=O)=O)s1` here?
A: 8.14%

Q: With `CN(C)c1cc(C(=O)NC2(c3cccc(F)c3)CCOCC2)ccn1` as the compound, how does the cytotoxicity at 10 µM read?
A: -1.31%

Q: Which cytotoxicity at 10 µM does the source give for `O=C(NCCCO)Nc1cccc(I)c1` here?
A: -6.1%

Q: Which cytotoxicity at 10 µM does the source give for `Cc1cc(C)n(CCC(=O)OCC(=O)N2CCc3sccc3C2)n1` here?
A: 8.52%

Q: For `CCn1nc(C)cc1C(=O)NCc1noc(C(C)(C)C)n1`, which cytotoxicity at 10 µM is on record?
A: 8.7%

Q: Which cytotoxicity at 10 µM does the source give for `CC(C)(C)C(=O)N1CCN(Cn2nccc2-c2cccnc2)CC1` here?
A: 8.27%

Q: Which cytotoxicity at 10 µM does the source give for `CNC(=O)Cn1cc(C#N)c(=O)c2cc(Br)ccc21` here?
A: 23.7%

Q: Which cytotoxicity at 10 µM does the source give for `CN1CCN(C)C2(CCN(C(=O)CC(F)(F)F)CC2)C1=O` here?
A: 1.24%

Q: For `CCN1CC2(CC1=O)CN(C(=O)NC(C)C)CCN(C(=O)NC(C)C)C2`, which cytotoxicity at 10 µM is on record?
A: -1.73%

Q: For `CC(C)n1nc(CN2CCCC2=O)c2c1CN(C(=O)c1ccno1)C2`, which cytotoxicity at 10 µM is on record?
A: 3.39%

Q: Which cytotoxicity at 10 µM does the source give for `Cc1ccc(N2CC[C@H](OCC3CC3)[C@@H]2Cc2ccncc2)nn1` here?
A: 8.13%

Q: With `Cc1nn(C)cc1C(C)Nc1ncnc2sccc12` (stereo not given) as the compound, how does the cytotoxicity at 10 µM read?
A: 14.1%

Q: For `Cc1c(C2c3nc[nH]c3CCN2CCOCc2ccccc2)cnn1C` (stereo not given), which cytotoxicity at 10 µM is on record?
A: 0.838%

Q: For `Cc1cc(C2CCCN2Cc2nc3c(cnn3C)c(=O)[nH]2)on1` (stereo not given), which cytotoxicity at 10 µM is on record?
A: -10.7%

Q: For `Cc1nn(C)c(C)c1CCC(=O)N1CCCC(n2cncn2)C1` (stereo not given), which cytotoxicity at 10 µM is on record?
A: -1.4%

Q: Which cytotoxicity at 10 µM does the source give for `Cc1ccc(-c2nc(CCNC(=O)NCC(C)(C)C(N)=O)co2)cc1` here?
A: -10.1%

Q: Which cytotoxicity at 10 µM does the source give for `Cc1nn(C)c(N(C)C)c1CNCc1ccccc1Cn1ccnc1` here?
A: -15.3%

Q: For `Cc1ccccc1OCCN1CCn2c(C)nnc2C1`, which cytotoxicity at 10 µM is on record?
A: -2.78%

Q: Which cytotoxicity at 10 µM does the source give for `Cc1ccc(C(=O)N2CCC(c3n[nH]c(C4CC4)n3)CC2)cc1F` here?
A: -5.5%

Q: Which cytotoxicity at 10 µM does the source give for `c1ccc(CN2C[C@H]3CCC[C@@]3(COCC3CC3)C2)nc1` here?
A: 1.55%

Q: With `c1cnc(-c2noc(C3CN(Cc4ccc5c(c4)CCO5)C3)n2)nc1` as the compound, how does the cytotoxicity at 10 µM read?
A: 0.488%

Q: Which cytotoxicity at 10 µM does the source give for `Cn1cccc1C(=O)N1CC[C@H]2[C@H]1CCN2CC1CCOCC1` here?
A: -4.81%

Q: With `Fc1ccccc1CN1C[C@@H]2CN(Cc3cccnc3)CCO[C@@H]2C1` as the compound, how does the cytotoxicity at 10 µM read?
A: 9.2%

Q: Which cytotoxicity at 10 µM does the source give for `Cn1ccc(C(=O)N2C[C@@H]3CN(CC4CC4)CCO[C@@H]3C2)n1` here?
A: 14.9%

Q: With `Cc1ccc(-c2n[nH]cc2CNCC2CCN(CC(F)(F)F)C2)o1` (stereo not given) as the compound, how does the cytotoxicity at 10 µM read?
A: 6.99%

Q: For `O=C([C@@H]1CSCN1)N1CCC2(CC1)CNCc1ccccc12`, which cytotoxicity at 10 µM is on record?
A: -2.08%

— ChEMBL document CHEMBL4513216, “Probing the Open Global Health Chemical Diversity Library for Multistage-Active Starting Points for Next-Generation Antimalarials” (ACS Infect Dis, 2020)
